Reference: ChEMBL document CHEMBL4138147, “Discovery of a fluorescent probe with HDAC6 selective inhibition” (Eur J Med Chem, 2017)
Calls of active or inactive are those of the source. The calls are words filed in the database; no cut-off is given here.

Key:
[1] = target: Histone deacetylase 3 (Homo sapiens, UniProt O15379); assay: Inhibition of human recombinant full-length C-terminal GST-tagged HDAC3 expressed in baculovirus infected Sf9 cells using Boc-Lys(acetyl)-AMC as substrate after 30 mins by fluorescence assay
Histone deacetylase 3, sequence (O15379 whole entry): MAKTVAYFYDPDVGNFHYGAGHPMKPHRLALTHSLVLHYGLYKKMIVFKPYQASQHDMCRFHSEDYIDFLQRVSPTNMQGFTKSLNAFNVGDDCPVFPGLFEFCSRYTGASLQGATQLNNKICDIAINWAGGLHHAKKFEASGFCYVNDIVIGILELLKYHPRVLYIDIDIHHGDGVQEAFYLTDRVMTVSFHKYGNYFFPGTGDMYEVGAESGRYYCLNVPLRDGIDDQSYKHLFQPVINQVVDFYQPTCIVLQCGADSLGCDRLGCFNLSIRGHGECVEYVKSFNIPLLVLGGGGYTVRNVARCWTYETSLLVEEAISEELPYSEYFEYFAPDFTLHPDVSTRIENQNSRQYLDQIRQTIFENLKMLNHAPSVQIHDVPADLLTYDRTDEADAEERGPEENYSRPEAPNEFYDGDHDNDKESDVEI

[2] = target: T1, Protein deacetylase HDAC6 (Homo sapiens, UniProt Q9UBN7); assay: Inhibition of human recombinant full-length HDAC6 expressed in baculovirus infected Sf9 cells using Boc-Lys(acetyl)-AMC as substrate after 30 mins by fluorescence assay
T1 sequence (Q9UBN7 whole entry): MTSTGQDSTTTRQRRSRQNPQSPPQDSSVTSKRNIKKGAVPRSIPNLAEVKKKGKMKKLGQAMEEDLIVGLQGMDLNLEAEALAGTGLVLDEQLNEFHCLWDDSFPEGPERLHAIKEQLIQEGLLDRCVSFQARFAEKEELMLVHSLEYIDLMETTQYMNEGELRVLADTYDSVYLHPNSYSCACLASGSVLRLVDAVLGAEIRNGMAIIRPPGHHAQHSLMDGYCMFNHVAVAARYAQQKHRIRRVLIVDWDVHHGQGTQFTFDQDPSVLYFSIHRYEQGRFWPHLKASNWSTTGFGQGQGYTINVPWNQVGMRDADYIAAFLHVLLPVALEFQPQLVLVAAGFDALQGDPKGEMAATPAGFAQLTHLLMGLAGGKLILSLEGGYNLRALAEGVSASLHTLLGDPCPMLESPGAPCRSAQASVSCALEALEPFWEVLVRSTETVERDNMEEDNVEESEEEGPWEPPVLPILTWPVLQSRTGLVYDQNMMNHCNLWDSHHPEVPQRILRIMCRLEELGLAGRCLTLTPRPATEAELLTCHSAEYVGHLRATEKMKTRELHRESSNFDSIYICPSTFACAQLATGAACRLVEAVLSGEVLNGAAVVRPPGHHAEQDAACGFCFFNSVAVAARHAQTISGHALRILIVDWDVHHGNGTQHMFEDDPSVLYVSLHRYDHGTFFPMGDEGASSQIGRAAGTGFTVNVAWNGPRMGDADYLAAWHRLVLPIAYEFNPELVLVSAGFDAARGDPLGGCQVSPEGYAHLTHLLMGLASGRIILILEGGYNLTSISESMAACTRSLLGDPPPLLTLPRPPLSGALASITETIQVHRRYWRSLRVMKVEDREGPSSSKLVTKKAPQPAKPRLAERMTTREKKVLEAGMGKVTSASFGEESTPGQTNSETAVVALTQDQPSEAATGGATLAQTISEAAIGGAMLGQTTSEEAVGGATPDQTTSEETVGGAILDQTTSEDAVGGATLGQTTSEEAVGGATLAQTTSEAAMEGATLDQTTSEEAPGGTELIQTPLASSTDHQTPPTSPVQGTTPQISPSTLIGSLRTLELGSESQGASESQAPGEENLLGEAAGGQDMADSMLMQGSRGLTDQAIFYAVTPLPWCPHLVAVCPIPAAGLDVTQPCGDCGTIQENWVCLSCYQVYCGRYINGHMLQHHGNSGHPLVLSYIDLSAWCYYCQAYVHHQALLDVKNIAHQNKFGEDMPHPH

[3] = target: Histone deacetylase 1 (Homo sapiens, UniProt Q13547); assay: Inhibition of human recombinant full-length HDAC1 (1 to 482 residues) expressed in baculovirus using Boc-Lys(acetyl)-AMC as substrate after 30 mins by fluorescence assay
Histone deacetylase 1, sequence (Q13547 whole entry, the tested form may be a part): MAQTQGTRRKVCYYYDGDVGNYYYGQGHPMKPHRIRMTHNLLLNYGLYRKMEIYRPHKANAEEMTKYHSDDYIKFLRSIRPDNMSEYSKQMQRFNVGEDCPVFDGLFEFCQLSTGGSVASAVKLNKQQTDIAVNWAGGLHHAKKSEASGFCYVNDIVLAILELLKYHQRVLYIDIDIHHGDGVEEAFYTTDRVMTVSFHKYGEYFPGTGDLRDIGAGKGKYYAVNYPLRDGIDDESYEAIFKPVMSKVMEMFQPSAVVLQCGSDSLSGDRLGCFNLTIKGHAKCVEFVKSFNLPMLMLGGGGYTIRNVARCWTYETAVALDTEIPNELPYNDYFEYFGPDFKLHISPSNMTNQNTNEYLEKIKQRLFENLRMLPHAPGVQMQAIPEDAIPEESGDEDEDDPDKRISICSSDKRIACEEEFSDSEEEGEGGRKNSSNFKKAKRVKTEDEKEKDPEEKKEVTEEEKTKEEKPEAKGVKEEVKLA

[4] = target: Histone deacetylase 2 (Homo sapiens, UniProt Q92769); assay: Inhibition of human recombinant full-length C-terminal GST-tagged HDAC2 expressed in baculovirus infected Sf9 cells using Boc-Lys(acetyl)-AMC as substrate after 30 mins by fluorescence assay; type: cell-based
Histone deacetylase 2, sequence (Q92769 whole entry): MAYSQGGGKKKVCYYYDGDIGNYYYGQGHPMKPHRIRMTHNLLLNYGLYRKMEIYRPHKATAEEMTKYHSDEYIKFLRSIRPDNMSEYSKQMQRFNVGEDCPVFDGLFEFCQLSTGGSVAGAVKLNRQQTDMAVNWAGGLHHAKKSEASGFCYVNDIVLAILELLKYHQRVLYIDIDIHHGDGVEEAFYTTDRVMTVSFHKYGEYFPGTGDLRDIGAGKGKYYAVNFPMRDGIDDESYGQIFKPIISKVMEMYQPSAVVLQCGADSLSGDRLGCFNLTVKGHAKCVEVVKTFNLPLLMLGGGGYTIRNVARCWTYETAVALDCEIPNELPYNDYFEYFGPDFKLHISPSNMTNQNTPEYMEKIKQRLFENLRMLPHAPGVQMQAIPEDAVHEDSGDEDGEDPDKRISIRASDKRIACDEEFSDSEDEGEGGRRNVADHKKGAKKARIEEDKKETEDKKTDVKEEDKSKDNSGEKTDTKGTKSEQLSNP

[5] = target: T2, Protein deacetylase HDAC6 (Homo sapiens) (UniProt Q9UBN7); assay: (§1) Binding affinity to HDAC6 in aggresomes of human A549 cells assessed as formation of aggresome-like structures at 2 uM added after 24 hrs pre-treatment with MG132 followed by compound addition measured after 2 hrs by fluorescence staining-based confocal microscopic analysis
T2 sequence (whole entry): T1 sequence (Q9UBN7 whole entry)
Procedure, shortened: (§2)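 A549 cells (DMEM, 10% FBS, 37 °C, 5% CO2) given DMSO or 5 μM MG132 for 24 h, fixed in 4% formaldehyde/PBS 20 min, then stained with 2 μM compound in PBS for 2 h. For antibody co-staining, cells were permeabilized with 0.1% Triton X-100, BSA-blocked, and probed overnight at 4 °C with anti-HDAC6 or anti-ubiquitin antibody plus Alexa 647 secondary before the compound. Confocal imaging: compound ex 405/em 500–600 nm; antibody ex 633/em 650–750 nm.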

[6] = target: T3, Histone deacetylase 7 (Homo sapiens, UniProt Q8WUI4); assay: Inhibition of HDAC7 (unknown origin) using Boc-Lys(acetyl)-AMC as substrate after 30 mins by fluorescence assay
T3 sequence (Q8WUI4 whole entry): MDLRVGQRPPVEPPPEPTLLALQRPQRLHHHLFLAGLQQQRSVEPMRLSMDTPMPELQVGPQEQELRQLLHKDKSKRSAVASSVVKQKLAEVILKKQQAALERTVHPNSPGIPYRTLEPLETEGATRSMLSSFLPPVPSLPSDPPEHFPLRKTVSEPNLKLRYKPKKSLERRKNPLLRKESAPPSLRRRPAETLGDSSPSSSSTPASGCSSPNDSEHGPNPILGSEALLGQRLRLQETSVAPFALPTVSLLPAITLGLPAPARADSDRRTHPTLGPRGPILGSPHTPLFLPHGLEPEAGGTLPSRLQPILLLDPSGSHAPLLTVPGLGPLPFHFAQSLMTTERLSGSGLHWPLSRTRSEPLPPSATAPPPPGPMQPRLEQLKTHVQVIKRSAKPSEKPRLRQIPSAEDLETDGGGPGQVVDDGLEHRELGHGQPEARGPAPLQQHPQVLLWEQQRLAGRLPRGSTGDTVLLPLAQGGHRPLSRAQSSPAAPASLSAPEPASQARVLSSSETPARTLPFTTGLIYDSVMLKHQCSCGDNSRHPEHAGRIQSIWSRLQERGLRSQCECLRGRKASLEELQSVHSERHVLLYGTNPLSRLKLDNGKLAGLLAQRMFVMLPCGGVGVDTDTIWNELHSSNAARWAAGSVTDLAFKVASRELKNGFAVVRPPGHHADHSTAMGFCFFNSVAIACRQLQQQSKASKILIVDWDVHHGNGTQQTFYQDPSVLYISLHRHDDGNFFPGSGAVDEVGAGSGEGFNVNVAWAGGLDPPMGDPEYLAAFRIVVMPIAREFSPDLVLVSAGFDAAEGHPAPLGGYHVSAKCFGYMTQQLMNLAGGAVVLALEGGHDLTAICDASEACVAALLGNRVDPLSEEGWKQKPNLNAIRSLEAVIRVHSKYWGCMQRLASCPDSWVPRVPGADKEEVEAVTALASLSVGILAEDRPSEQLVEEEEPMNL

[7] = target: Histone deacetylase 1/2/3 (Homo sapiens) (UniProt Q13547+O15379+Q92769); details: A549, at 500 nM
[8] = Drug uptake in human A549 cells assessed as intracellular distribution at 2 uM added after 24 hrs pre-treatment with MG132 followed by compound addition measured after 2 hrs by fluorescence staining-based confocal microscopic analysis; type: ADME, cell-based; details: a549, 24 h; procedure, shortened: as §2
[9] = target: T2, Protein deacetylase HDAC6 (Homo sapiens); assay: as §1, with “induction of co-localization” for “formation”, “structures with polyubiquitin” for “structures”; procedure, shortened: as §2
[10] = target: T2, Protein deacetylase HDAC6 (Homo sapiens); assay: Binding affinity to HDAC6 in aggresomes of human A549 cells assessed as relocation of compound to single bright juxtanuclear structure at 2 uM added after 24 hrs pre-treatment with MG132 followed by compound addition measured after 2 hrs by fluorescence staining-based confocal microscopic analysis; procedure, shortened: as §2
[11] = target: Histone deacetylase 4 (Homo sapiens, UniProt P56524); assay: Inhibition of HDAC4 (unknown origin) using Boc-Lys(acetyl)-AMC as substrate after 30 mins by fluorescence assay
Histone deacetylase 4, sequence (P56524 whole entry, canonical isoform): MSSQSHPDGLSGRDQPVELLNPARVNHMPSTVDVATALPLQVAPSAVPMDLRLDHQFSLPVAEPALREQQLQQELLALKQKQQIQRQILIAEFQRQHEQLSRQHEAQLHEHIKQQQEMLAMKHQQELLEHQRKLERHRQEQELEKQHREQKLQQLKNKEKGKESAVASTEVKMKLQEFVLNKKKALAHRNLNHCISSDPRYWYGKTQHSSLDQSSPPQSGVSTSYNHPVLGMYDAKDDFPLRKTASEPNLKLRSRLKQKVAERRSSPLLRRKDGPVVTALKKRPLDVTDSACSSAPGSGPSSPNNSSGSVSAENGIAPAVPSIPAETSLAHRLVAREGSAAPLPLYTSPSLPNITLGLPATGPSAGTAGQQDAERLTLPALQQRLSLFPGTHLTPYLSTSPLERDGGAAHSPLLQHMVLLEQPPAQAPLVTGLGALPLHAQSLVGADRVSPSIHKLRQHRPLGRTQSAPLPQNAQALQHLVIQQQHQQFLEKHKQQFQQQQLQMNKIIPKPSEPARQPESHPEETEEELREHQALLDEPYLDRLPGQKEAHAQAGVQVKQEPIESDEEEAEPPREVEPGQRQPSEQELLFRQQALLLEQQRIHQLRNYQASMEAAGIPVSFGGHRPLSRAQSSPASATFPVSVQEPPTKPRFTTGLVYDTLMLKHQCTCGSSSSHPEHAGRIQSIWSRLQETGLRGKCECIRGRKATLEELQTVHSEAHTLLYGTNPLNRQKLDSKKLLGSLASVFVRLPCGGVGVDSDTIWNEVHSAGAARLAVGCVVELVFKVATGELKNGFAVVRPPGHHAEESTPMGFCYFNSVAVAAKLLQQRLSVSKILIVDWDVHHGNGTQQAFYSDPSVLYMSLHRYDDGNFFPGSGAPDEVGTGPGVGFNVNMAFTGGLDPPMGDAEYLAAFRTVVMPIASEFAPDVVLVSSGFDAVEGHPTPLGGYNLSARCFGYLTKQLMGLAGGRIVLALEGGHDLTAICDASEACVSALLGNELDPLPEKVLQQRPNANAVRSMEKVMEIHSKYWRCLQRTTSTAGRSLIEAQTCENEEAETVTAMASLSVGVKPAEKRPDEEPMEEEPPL
Procedure, shortened: (§3)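 The HDAC isoform was incubated with substrate and compound (from a 10% DMSO dilution, 5 μL into a 50 μL reaction) at 37 °C for 30 min. The reaction was stopped with developer containing trypsin and TSA.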

[12] = target: Histone deacetylase 5 (Homo sapiens, UniProt Q9UQL6); assay: Inhibition of HDAC5 (unknown origin) using Boc-Lys(acetyl)-AMC as substrate after 30 mins by fluorescence assay; procedure, shortened: as §3
Histone deacetylase 5, sequence (Q9UQL6 whole entry): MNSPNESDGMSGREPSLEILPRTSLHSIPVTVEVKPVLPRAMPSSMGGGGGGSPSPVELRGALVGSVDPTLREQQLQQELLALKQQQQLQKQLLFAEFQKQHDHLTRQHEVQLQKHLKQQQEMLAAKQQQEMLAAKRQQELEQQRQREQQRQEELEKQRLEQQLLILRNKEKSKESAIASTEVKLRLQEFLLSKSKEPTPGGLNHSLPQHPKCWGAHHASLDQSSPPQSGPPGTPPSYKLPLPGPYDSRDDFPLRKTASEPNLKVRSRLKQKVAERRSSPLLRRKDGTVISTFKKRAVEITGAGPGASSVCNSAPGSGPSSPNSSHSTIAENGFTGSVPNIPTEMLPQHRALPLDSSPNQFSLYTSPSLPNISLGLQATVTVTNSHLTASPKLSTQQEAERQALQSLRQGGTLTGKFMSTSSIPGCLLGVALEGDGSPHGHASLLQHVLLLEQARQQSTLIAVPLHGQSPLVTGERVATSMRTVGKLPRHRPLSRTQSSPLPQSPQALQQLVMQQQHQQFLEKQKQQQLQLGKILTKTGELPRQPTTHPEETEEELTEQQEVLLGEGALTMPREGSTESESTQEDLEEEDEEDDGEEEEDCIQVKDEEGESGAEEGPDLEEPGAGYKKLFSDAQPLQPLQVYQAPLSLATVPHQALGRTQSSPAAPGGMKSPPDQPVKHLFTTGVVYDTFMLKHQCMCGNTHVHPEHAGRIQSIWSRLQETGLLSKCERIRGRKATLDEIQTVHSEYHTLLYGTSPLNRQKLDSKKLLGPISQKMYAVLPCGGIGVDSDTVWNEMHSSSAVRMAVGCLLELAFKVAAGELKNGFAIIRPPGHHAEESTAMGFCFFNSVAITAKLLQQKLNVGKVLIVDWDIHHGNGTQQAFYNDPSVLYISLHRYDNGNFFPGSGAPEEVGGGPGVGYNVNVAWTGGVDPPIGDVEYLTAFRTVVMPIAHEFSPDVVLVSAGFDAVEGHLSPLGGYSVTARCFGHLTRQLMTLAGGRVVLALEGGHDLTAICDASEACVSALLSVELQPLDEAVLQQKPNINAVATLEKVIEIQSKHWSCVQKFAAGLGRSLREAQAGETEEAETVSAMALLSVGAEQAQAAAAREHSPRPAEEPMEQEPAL

[13] = target: T4, Polyamine deacetylase HDAC10 (Homo sapiens, UniProt Q969S8); assay: Inhibition of HDAC10 (unknown origin) using Boc-Lys(acetyl)-AMC as substrate after 30 mins by fluorescence assay; procedure, shortened: as §3
T4 sequence (Q969S8 whole entry): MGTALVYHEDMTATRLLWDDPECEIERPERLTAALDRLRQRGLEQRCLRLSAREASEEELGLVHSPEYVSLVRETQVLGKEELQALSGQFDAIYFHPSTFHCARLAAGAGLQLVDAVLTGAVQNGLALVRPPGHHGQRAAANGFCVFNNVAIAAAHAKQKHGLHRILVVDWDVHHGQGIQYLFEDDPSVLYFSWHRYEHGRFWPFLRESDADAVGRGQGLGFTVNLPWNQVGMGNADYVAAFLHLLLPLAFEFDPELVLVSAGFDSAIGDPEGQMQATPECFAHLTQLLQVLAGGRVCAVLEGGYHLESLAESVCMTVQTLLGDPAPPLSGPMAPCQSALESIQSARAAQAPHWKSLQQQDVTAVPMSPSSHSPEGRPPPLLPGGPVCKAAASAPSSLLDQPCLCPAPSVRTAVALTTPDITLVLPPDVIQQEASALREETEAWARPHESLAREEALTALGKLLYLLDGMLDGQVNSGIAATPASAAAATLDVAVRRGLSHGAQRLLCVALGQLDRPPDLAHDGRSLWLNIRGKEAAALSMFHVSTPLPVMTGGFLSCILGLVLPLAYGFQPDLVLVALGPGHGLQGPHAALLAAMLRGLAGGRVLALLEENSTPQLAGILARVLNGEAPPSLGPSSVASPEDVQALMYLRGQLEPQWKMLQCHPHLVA

[14] = Drug uptake in cytoplasm of human A549 cells assessed as diffused staining in cytoplasm at 2 uM added after 24 hrs pre-treatment with DMSO followed by compound addition measured after 2 hrs by fluorescence staining-based confocal microscopic analysis; type: ADME, subcellular; details: a549, 24 h; procedure, shortened: as §2
[15] = target: Histone deacetylase 9 (Homo sapiens, UniProt Q9UKV0); assay: Inhibition of HDAC9 (unknown origin) using Boc-Lys(acetyl)-AMC as substrate after 30 mins by fluorescence assay; procedure, shortened: as §3
Histone deacetylase 9, sequence (Q9UKV0 whole entry): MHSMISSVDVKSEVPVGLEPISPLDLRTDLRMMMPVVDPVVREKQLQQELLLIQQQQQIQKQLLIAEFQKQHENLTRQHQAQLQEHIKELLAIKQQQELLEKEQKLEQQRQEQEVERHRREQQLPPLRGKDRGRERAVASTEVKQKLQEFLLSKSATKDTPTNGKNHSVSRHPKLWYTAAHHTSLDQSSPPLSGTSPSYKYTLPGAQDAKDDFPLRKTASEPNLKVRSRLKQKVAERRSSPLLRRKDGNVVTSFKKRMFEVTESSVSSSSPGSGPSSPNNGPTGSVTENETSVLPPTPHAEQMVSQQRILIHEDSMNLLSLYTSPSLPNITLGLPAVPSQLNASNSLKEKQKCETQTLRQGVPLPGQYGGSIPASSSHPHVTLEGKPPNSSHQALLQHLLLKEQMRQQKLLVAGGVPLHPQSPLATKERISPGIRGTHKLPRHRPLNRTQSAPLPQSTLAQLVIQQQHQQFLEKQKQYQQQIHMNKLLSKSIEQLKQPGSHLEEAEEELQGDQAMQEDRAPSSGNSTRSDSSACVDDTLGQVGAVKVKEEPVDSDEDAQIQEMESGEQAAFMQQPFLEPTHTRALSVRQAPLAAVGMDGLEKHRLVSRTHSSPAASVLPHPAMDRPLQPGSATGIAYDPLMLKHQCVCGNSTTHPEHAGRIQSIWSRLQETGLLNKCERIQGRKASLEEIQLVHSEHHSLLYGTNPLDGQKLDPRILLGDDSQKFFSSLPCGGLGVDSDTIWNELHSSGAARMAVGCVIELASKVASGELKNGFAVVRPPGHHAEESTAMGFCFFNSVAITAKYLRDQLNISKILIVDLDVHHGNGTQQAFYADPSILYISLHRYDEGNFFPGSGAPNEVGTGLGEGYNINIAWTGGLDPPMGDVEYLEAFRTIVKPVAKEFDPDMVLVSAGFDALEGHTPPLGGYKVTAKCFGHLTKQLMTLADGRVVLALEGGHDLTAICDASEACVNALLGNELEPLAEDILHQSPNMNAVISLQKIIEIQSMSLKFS

[16] = target: T5, Histone deacetylase 8 (Homo sapiens, UniProt Q9BY41); assay: Inhibition of HDAC8 (unknown origin) using Boc-Lys(acetyl)-AMC as substrate after 30 mins by fluorescence assay; procedure, shortened: as §3
T5 sequence (Q9BY41 whole entry): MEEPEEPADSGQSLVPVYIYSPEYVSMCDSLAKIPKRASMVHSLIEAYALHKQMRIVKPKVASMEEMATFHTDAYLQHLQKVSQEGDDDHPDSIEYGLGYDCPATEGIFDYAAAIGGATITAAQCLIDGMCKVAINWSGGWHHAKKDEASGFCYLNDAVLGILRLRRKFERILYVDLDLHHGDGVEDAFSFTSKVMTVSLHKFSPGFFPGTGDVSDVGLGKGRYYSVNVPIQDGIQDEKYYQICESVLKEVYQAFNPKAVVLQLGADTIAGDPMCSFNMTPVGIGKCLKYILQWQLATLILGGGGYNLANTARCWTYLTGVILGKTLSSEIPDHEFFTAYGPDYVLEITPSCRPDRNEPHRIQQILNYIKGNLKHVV

[17] = target: T6, Histone deacetylase 11 (Homo sapiens, UniProt Q96DB2); assay: Inhibition of HDAC11 (unknown origin) using Boc-Lys(acetyl)-AMC as substrate after 30 mins by fluorescence assay; procedure, shortened: as §3
T6 sequence (Q96DB2 whole entry): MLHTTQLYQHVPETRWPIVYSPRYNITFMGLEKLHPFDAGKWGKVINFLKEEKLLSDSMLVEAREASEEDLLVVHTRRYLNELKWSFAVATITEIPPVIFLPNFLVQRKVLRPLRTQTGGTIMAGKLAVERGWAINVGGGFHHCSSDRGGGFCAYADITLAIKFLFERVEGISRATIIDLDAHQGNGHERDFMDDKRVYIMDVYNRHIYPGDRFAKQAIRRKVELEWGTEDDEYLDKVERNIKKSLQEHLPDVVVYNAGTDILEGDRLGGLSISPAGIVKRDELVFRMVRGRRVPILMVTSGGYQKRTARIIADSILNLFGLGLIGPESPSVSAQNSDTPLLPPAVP

IC50 [1] [µM]	IC50 [2] [µM]	IC50 [3] [µM]	IC50 [4] [µM]	Activity [5]	IC50 [6] [µM]	inhibition [7]	Drug uptake [8]	Activity [9]	Activity [10]	IC50 [11] [µM]	IC50 [12] [µM]	IC50 [13] [µM]	Drug uptake [14]	IC50 [15] [µM]	IC50 [16] [µM]	IC50 [17] [µM]	Compound
0.00265	0.00065	0.00525	0.0256	inactive	–	–	–	–	–	–	–	–	–	–	–	–	O=C(CCCCCN1C(=O)c2cccc3c(N4CCOCC4)ccc(c23)C1=O)NO
> 30	0.139	> 20	> 100	Active	> 100	inactive	Active	Active	Active	> 100	> 100	1.87	Active	> 30	3.05	> 10	O=C(NO)c1ccc(CCN2C(=O)c3cccc4c(N5CCOCC5)ccc(c34)C2=O)cc1
0.0111	0.0027	0.0362	0.0988	inactive	–	Active	–	–	–	–	–	–	–	–	–	–	O=C(NO)c1ccc(CN2C(=O)c3cccc4c(N5CCOCC5)ccc(c34)C2=O)cc1
